We go through 2 molecules from article PMC6682096 (ACS Omega, 2019).

Series [1] relates to insulin-resistant HepG2 cells. In words: 2-NBDG glucose uptake assay. Conditions: for relative glucose uptake percentage: insulin-stimulated 2-NBDG uptake. The series is classed as cell-based, human. In short, it runs like this:
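Insulin-resistant HepG2 cells (grown in 10% FBS MEM; resistance induced by a previously reported method) treated with test compound at 12.5, 25 and 50 μM and stimulated with 10–6 M insulin. Uptake of the fluorescent glucose analogue 2-NBDG read fluorimetrically on a plate reader. Rosiglitazone (10 μM) served as reference. Triplicate experiments, mean ± standard deviation.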

Series [2] concerns the target T1, PTP1B (Homo sapiens, UniProt P18031).
T1 sequence (P18031 1-435): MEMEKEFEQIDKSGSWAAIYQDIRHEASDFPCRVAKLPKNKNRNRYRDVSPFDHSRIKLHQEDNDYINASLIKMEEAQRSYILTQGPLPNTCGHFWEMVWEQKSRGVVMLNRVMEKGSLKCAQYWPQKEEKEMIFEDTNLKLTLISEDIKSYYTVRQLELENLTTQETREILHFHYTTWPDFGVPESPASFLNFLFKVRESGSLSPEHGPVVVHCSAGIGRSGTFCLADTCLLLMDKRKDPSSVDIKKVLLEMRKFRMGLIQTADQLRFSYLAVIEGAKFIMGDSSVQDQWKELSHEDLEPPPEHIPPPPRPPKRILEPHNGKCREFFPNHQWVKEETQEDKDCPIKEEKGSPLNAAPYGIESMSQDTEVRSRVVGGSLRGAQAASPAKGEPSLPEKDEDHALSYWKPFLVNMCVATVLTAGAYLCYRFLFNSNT
Description: Enzyme kinetics of PTP1B inhibition. The series is classed as biochemical. Conditions: for Ki: secondary plots. The gist of the method: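 Human recombinant PTP1B (0.5 unit) in pH 6.0 buffer (50 mM citrate, 0.1 M NaCl, 1 mM EDTA, 1 mM DTT) was preincubated with or without test compound for 10 min at 37 °C. pNPP substrate was then added at three concentrations and incubated for 20 min at 37 °C. NaOH stopped the reaction, and p-nitrophenol was read at 405 nm. Km and Vmax came from Lineweaver–Burk plots, with Dixon plots also used. Ki, Kic and Kiu came from secondary plots.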

Another series concerns HepG2 cells. Description: Cytotoxicity, cell viability by MTT assay. The series is classed as cell-based, human. Particulars: up to 100 μM. In short, it runs like this:
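HepG2 cells were subcultured in MEM with 10% FBS, refreshing the medium every 48 h until confluent. They were then seeded in 96-well plates, and viability after test-compound exposure was assessed by MTT assay.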
For orientation: Tetrazolium assays rely on reduction of a dye to a coloured formazan, in cell work by metabolically active cells.

In series [3] the test system is PTP1B expression in insulin-resistant HepG2 cells. In words: Western blot of PTP1B expression level. Conditions: 24 h treatment. The series is classed as cell-based, human.
Series [4] has as its target T1, PTP1B. In words: PTP1B inhibition assay using pNPP. Type of series: biochemical.
Series [5] concerns the target T2, human monoamine oxidase A (hMAO-A) (Homo sapiens, UniProt P21397).
T2 sequence (P21397 1-527): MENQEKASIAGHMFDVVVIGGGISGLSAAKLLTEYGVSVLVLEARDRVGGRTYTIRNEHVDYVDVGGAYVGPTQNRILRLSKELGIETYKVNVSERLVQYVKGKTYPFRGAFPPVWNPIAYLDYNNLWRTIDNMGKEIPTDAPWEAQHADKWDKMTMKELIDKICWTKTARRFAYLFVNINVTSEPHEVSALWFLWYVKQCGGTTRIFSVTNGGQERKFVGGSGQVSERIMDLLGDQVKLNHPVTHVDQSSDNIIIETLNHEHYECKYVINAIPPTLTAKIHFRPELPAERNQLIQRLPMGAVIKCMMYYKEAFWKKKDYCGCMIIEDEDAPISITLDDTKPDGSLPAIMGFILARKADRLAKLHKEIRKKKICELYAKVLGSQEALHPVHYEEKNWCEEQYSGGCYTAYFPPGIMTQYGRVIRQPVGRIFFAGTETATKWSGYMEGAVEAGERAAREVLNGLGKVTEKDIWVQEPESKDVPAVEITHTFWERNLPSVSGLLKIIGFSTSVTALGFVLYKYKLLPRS
Description: hMAO-A inhibition chemiluminescent assay. The series is classed as biochemical.

The next series concerns the target T3, hMAO-A (Homo sapiens, UniProt P21397).
T3 sequence (P21397 1-527): T2 sequence (P21397 1-527)
Description: Enzyme kinetics of hMAO-A inhibition. Type of series: biochemical. Particulars: Lineweaver–Burk plot. The gist of the method:
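hMAO-A activity measured by chemiluminescent MAO-Glo assay, with MAO substrate at three concentrations, with or without test compound. Lineweaver–Burk plots (with Dixon plots) gave Km, Vmax and inhibition mode. Ki, Kic and Kiu came from secondary plots.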

Series [6] concerns IRS-1/PI3K/Akt signaling pathway in insulin-resistant HepG2 cells. Description: Western blot of IRS-1/PI3K/Akt signaling pathway. The series is classed as cell-based, human. On the technique in general: Immunoblotting shows a protein as a band on a membrane.
Series [7] concerns PEPCK and G6Pase expression in insulin-resistant HepG2 cells. In words: Western blot of PEPCK and G6Pase expression levels. The series is classed as cell-based, human.

Entries after “also recorded” stand apart in the source; their conditions may differ.

Regarding `CN(CCOc1ccc(CC2SC(=O)NC2=O)cc1)c1ccccn1` (stereo not drawn) [Rosiglitazone, reference compound], the insulin-stimulated glucose uptake in [1] (10 μM, 2-NBDG) was determined as 118.52%.

A word on the Ki: it is a measure of affinity in units of concentration, obtained from inhibition or displacement. The IC50 is the concentration at which inhibition is half-maximal. High values mean a need for much substance, low ones inhibition by little substance. Turning to `COc1cc(O)c2c(O)c3c(=O)cc(C)oc3cc2c1` [rubrofusarin], the “relative glucose uptake percentage” value was 68.54% in [1] (12.5 μM), 81.27% in series [1] (25 μM) and 98.47% in [1] (50 μM). Also, the PTP1B inhibition type result at PTP1B [2] (Lineweaver–Burk plot) is “mixed-competitive”. Further, the Ki on PTP1B [2] (PTP1B inhibition Ki value (Kic), binding constant of the inhibitor with the free enzyme) came to 6.99 µM; at PTP1B [2] (PTP1B inhibition Ki value (Kiu), binding constant of the inhibitor with the enzyme–substrate complex), 18.3 µM. The “cytotoxicity (cell viability)” value in the series with HepG2 cells is on record as “showed toxicity at 100 μM; also recorded: nontoxic up to a 50 μM concentration”. In addition, in series [3], the PTP1B expression entry is “inhibited PTP1B expression in a dose-dependent manner; also recorded: at 50 μM concentration significantly reduced the expression”. Further, the IC50 on PTP1B [4] worked out at 17 ± 0.49 µM; in [5] it was 5.9 ± 0.99 µM. For the same molecule, the hMAO-A inhibition type result at hMAO-A is “mixed-competitive”. Moreover, the “expression of total IRS-1 and p-IRS-1 (Tyr 895)” value in series [6] is “dose-dependently increased the expression of total IRS-1 and p-IRS-1 (Tyr 895)”. In addition, in series [6], the “relative abundances of p-PI3K and p-Akt” value is “in a dose-dependent manner increased the relative abundances of p-PI3K and p-Akt”. Further, in [7], the “expressions of PEPCK and G6Pase” value is “downregulate the expressions of PEPCK and G6Pase”.
